From article PMC11495195 (Drug Design, Development and Therapy, 2024)

Assays:
[1] = Body weight and side-effects in H1299 xenograft mice; type: in vivo; settings: 6 mg/kg intraperitoneal; for body weight change: after 21 days of administration
Summary of the method: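 Female BALB/c nude mice, 5 weeks old, kept pathogen-free, received 1.4 × 10^6 NCI-H1299 cells subcutaneously. At about 75 mm3 tumours, mice were randomised (n = 5). Dosing was intraperitoneal at 6 mg/kg: vehicle (2% DMSO, 30% PEG-400, 68% ddH2O) or test compound daily for 21 days, doxorubicin every 3 days. Body weight was weighed every 3 days; mean ± SEM.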

[2] = In vitro liver microsome stability, human; type: in vitro ADME; settings: human liver microsomes; mean ± SD (n = 5)
Summary of the method: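 Test compound at 20 μM final was incubated with 0.5 mg/mL human or mouse liver microsomes and NADPH in 0.1 M phosphate buffer for 30 min at 37°C. The reaction was quenched with 2 volumes of cold acetonitrile plus internal standard, held overnight at −20°C and centrifuged. Supernatant was analysed by UPLC-MS/MS. 6-Hydroxycoumarin was the positive control; a no-NADPH blank was the negative control.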

PDHK1 = PDHK1 (Homo sapiens, UniProt Q15118); assay: In vitro PDHK activity assay; type: biochemical; settings: read-out: Inhibition% at 10 µM, PDHK1, 10 µM; mean ± SD (n = 5)
Chain of PDHK1 (Q15118 29-436): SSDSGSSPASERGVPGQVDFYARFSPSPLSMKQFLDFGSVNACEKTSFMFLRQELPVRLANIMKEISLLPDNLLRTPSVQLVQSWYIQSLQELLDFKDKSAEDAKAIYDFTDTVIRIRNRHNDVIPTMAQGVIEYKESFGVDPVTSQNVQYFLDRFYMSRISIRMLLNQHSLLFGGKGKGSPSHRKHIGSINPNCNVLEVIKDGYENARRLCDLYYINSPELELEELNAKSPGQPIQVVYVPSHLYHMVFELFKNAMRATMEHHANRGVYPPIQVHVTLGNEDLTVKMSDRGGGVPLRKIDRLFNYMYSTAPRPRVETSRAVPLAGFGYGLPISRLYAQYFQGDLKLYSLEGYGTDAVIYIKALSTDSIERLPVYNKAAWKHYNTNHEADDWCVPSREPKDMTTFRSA

| CLint [2] | inhibition at 10 µM (PDHK1) | SMILES | body weight change [1] | other side-effects ([1]; 21 days) |
| --- | --- | --- | --- | --- |
| – | – | COc1cccc2c1C(=O)c1c(O)c3c(c(O)c1C2=O)C[C@@](O)(C(=O)CO)C[C@@H]3O[C@H]1C[C@H](N)[C@H](O)[C@H](C)O1 [DOX, doxorubicin, reference compound] | significant body weight loss | – |
| 29.7 µL/min/mg | – | CC(C)Oc1ccc(S(=O)(=O)c2ccc(Oc3cc(OCC(N)=O)c(C(=O)C(Cl)Cl)cc3[N+](=O)[O-])cc2)cc1 [Compound 32, 2-(2-(2,2-Dichloroacetyl)-5-(4-((4-isopropoxyphenyl)sulfonyl)phenoxy)-4-nitrophenoxy)acetamide] | decreased very little | No other side-effects were observed |
| – | 26.5 to 30.1% | O=C1c2ccccc2C(=O)c2c(Oc3ccc(C(=O)C(Cl)Cl)cc3[N+](=O)[O-])cccc21 [Compound 18, 1-(4-(2,2-Dichloroacetyl)-2-nitrophenoxy)anthracene-9,10-dione] | – | – |
